Screening results as filed in PubChem.
CAL PDZ FP-1: untagged CAL PDZ binding inhibitors, primary screen, biochemical, fluorescence polarization, HTS. purified CAL PDZ, TMR-peptide fluorescence polarization, 1 h. AID 602252, 2012. Golgi-associated PDZ and coiled-coil motif-containing protein (Homo sapiens), Q9HD26. inhibition, % at 24.9 µM. 0.92% of 300,000 active;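 active means mean inhibition of at least 30% with at least half of replicates also reaching 30%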;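 further: 0% = DMSO neutral control and 100% = excess unlabeled competitor peptide PRC23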
ARNT TACC3 PPI: disruptors of ARNT/TACC3 protein interaction, primary screen, biochemical, AlphaScreen, single concentration | AID 623870, 2012 | Transforming acidic coiled-coil-containing protein 3 (Homo sapiens), Q9Y6A5 | inhibition, % at 9.99 µM | AlphaScreen His-ARNT PAS-B/GST-TACC3 binding, luminescence; TACC3 fragment carries E629A point mutation | 0.66% of 390,000 active;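 active means mean inhibition of replicates at least 50% and at least half of replicates each reaching 50%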;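 further: 0% = complete ARNT plus TACC3 wells and 100% = ARNT alone without TACC3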
Tn6 DDE FP: inhibitors of Tn6 peptide binding to fibrin DD(E), primary screen, biochemical, fluorescence polarization, human fibrin, Tn6 probe; Fibrinogen beta chain (Homo sapiens), P02675; AID 720509, 2013; 0.21% of 370,000 active; inhibition, % at 8.3 µM; Fibrin DD(E) TRITC-Tn6 fluorescence polarization displacement;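 active means inhibition above a per-campaign cutoff: mean of compounds within control limits plus 3 SD, cut at about 15% in these data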;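 further: 0% = median of all compound wells on the plate and 100% = blocking peptide control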
Target sequence (P02675 whole entry, looked up): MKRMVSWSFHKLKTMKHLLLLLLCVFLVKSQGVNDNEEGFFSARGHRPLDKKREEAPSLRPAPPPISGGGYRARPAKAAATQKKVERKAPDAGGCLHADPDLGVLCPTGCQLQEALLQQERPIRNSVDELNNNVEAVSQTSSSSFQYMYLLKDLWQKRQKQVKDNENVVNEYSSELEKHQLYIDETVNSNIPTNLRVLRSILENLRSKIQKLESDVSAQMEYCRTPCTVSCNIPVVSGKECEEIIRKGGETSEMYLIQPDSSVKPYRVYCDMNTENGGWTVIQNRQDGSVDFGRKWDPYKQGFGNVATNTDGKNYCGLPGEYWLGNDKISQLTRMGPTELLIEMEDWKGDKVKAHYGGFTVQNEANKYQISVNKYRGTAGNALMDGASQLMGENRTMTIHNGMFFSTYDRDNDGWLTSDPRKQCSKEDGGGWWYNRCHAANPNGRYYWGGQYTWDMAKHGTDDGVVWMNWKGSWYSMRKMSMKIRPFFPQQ
CAL PDZ FP-2: CAL PDZ peptide-binding inhibitors, primary screen, biochemical, fluorescence polarization, Cer-tagged CAL PDZ, HTS; Golgi-associated PDZ and coiled-coil motif-containing protein (Homo sapiens), Q9HD26; purified CAL PDZ, TMR-peptide fluorescence polarization, 1 h; inhibition, % at 20 µM; 0.02% of 330,000 active; AID 504414, 2011;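 active means highest replicate inhibition of at least 40%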;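 further: plate controls were DMSO neutral control wells for no effect and unlabeled competitor peptide control wells for full effect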
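System: tagged CAL PDZ domain. Schedule: 1 h room-temperature incubation prior to read. Signal: fluorescence polarization (mP). Measure: percent inhibition from loss of millipolarization.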
GRK2 inh: compounds blocking aptamer binding on GRK2 – biochemical, human GRK2, bead flow cytometry, HTS, primary screen; inhibition of aptamer binding, % at 10 µM; FAM-aptamer displacement from GRK2; AID 488847, 2010; 0.59% of 330,000 active;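 active means inhibition of aptamer binding above 40%, roughly 3 SD of noise, on plates passing a quality check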;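 further: median bead fluorescence of bound FAM aptamer so fluorescent compounds give negative values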
Tn7 DDE FP: inhibitors of Tn7 peptide binding to fibrin DD(E), primary screen, biochemical, fluorescence polarization, human fibrin, Tn7 probe; Fibrinogen beta chain (Homo sapiens), P02675; FP displacement of FITC-Tn7 peptide from fibrin DD(E); 0% = median of compound wells per plate; inhibition, % at 8.3 µM; 0.13% of 370,000 active; AID 720508, 2013;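 active means inhibition above the mean of compounds falling within the control limits plus 3 SD of them, cut at about 14% in these data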;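 further: 0% = plate median of compound wells and 100% = 10 µM Aha-Tn7 peptide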
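Assay system: human fibrin DD(E). Input: DD(E) 2 µM final. Medium: Tris buffer with calcium and detergent, pH 7.8. Compound dosing: single point at 8.3 µM. Timing: 10 min plus 3 h, room temperature. Technique: fluorescence polarization of the labelled Tn7 tracer. Read-out: percent inhibition. Replicates: singlicate testing.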
Active calls of the source: *; ! = not confirmed by another sample. Only some compounds are listed: those with a hit (about 1.8% of all), similar ones and a draw of the others.

How did Cc1nnc(Nc2ccccn2)c2ccccc12 do in these assays?
CAL PDZ FP-1: -0.6; ARNT TACC3 PPI: 33.4*; Tn6 DDE FP: -0.4; CAL PDZ FP-2: 0.7; GRK2 inh: 0.0; Tn7 DDE FP: -3.2

Results for O=C(NC1CCCCC1)C(c1cccnc1)N(C(=O)c1ccc(Cl)nc1)C1CCCCC1 (stereo not given) ?
CAL PDZ FP-1: -4.4; ARNT TACC3 PPI: -2.2; Tn6 DDE FP: 0.5; CAL PDZ FP-2: -1.7; GRK2 inh: 0.0; Tn7 DDE FP: -0.2

Results for COC(=O)c1ccccc1NC1=C/C(=N\S(=O)(=O)c2cccs2)c2ccccc2C1=O ?
ARNT TACC3 PPI: 4.2; Tn6 DDE FP: -2.1; CAL PDZ FP-2: 1.1; GRK2 inh: 3.0; Tn7 DDE FP: -2.8

How did COc1ccc(C(=O)NC(=S)N2CCNC(=O)C2)cc1Br do in these assays?
CAL PDZ FP-1: -1.5; ARNT TACC3 PPI: -1.4; Tn6 DDE FP: 2.1; CAL PDZ FP-2: -1.6; GRK2 inh: 0.0; Tn7 DDE FP: 3.2

What do the screens show for `CN1CCN(C(=O)C[C@@H]2CC[C@@H]3[C@H](COC[C@H](O)CN3C(=O)Nc3cc(Cl)cc(Cl)c3)O2)CC1`?
ARNT TACC3 PPI: -12.3

What do the screens show for `Cc1ccc(C(=O)NC(=S)NNC(=O)c2ccccc2O)cc1`?
CAL PDZ FP-1: -6.7; ARNT TACC3 PPI: 2.2; Tn6 DDE FP: 1.4; CAL PDZ FP-2: -0.1; GRK2 inh: 0.0; Tn7 DDE FP: -7.0

Results for O=C(NCCS(=O)(=O)N1CCN(c2ccccc2)CC1)c1cccs1 ?
CAL PDZ FP-1: -4.8; ARNT TACC3 PPI: 16.0; Tn6 DDE FP: -1.3; CAL PDZ FP-2: -2.1; GRK2 inh: 0.0; Tn7 DDE FP: 3.7

What do the screens show for `N=C1CCC(=N)c2c1c(O)c1ccccc1c2O`?
CAL PDZ FP-1: -0.5; ARNT TACC3 PPI: 51.0*; CAL PDZ FP-2: 1.4; GRK2 inh: 9.0

What do the screens show for `O=C(CN1c2ccccc2Sc2ccccc21)NNC(=S)Nc1ccc(Cl)cc1`?
ARNT TACC3 PPI: 0.3; Tn6 DDE FP: 6.0; CAL PDZ FP-2: -0.4; GRK2 inh: 1.0; Tn7 DDE FP: 3.3

Results for CC(C)(C)CC(=O)NCCCN1CCOCC1 ?
CAL PDZ FP-1: 36.9*; ARNT TACC3 PPI: -2.2; Tn6 DDE FP: 3.0; CAL PDZ FP-2: 3.8; GRK2 inh: 1.0; Tn7 DDE FP: 0.1

Results for C=CCn1c(SCC(=O)/C(C#N)=C(\C)N)nc2sc(CC)cc2c1=O ?
CAL PDZ FP-1: 40.5*!; ARNT TACC3 PPI: 0.4; Tn6 DDE FP: 2.0; CAL PDZ FP-2: 0.2; GRK2 inh: 0.0; Tn7 DDE FP: 2.5

How did C[C@H](CO)N1C[C@H](C)[C@@H](CN(C)CC2CCCCC2)Oc2ccc(NC(=O)CCCN(C)C)cc2C1=O do in these assays?
ARNT TACC3 PPI: 15.4

How did COc1ccc(CN2CCNC(=O)C2CC(=O)NC2CCCCCCC2)cc1OC (stereo not given) do in these assays?
CAL PDZ FP-1: 54.9*; ARNT TACC3 PPI: 2.0; Tn6 DDE FP: -6.2; CAL PDZ FP-2: -0.4; GRK2 inh: 0.0; Tn7 DDE FP: 2.3

How did O=C(Cn1c(=O)oc2cc(S(=O)(=O)N3CCCC3)ccc21)Nc1ccccc1Br do in these assays?
CAL PDZ FP-1: 60.6*; ARNT TACC3 PPI: -8.4; CAL PDZ FP-2: -1.3; GRK2 inh: 7.0

How did CCCNC(=O)N(C)C[C@H]1Oc2ncc(/C=C/c3ccccc3)cc2C(=O)N([C@@H](C)CO)C[C@H]1C do in these assays?
ARNT TACC3 PPI: 2.7

Results for O=C1/C(=C/c2cccnc2)Oc2cc(OS(=O)(=O)c3ccc(F)cc3)ccc21 ?
CAL PDZ FP-1: -1.9; ARNT TACC3 PPI: 59.7*; Tn6 DDE FP: -3.6; GRK2 inh: 1.0; Tn7 DDE FP: 5.7

Results for COc1ccccc1S(=O)(=O)N[C@H]1C=C[C@H](CC(=O)NCc2cccc(F)c2)O[C@H]1CO ?
ARNT TACC3 PPI: -2.3

How did Cc1ccc(NC(=O)CN2C(=O)N/C(=C/c3ccc(N4CCOCC4)cc3)C2=O)cc1 do in these assays?
CAL PDZ FP-1: -2.8; ARNT TACC3 PPI: -7.1; Tn6 DDE FP: -1.6; CAL PDZ FP-2: 0.1; GRK2 inh: 1.0; Tn7 DDE FP: 0.7

How did CC(NC(=O)CCC(=O)Nc1ccccc1O)c1ccccc1 (stereo not given) do in these assays?
Tn6 DDE FP: 0.3; GRK2 inh: 2.0; Tn7 DDE FP: 3.5

How did CC(C)(C)OC(=O)N1CCCC(C(=O)Nc2ccc(C(=O)NC3CC3)cc2)C1 (stereo not given) do in these assays?
CAL PDZ FP-1: -3.8; ARNT TACC3 PPI: 0.3; Tn6 DDE FP: 4.2; CAL PDZ FP-2: -0.7; Tn7 DDE FP: 3.1

How did O=C(N[C@@H]1CC[C@@H](CCn2cc(-c3ccccn3)nn2)O[C@H]1CO)c1ccncc1 do in these assays?
ARNT TACC3 PPI: 61.9*

What do the screens show for `C=C(C)C(=O)Nc1cccc(C2=NOC3(C2)C[C@H](C(N)=O)N(C(=O)c2ccccc2C(=O)c2ccccc2)C3)c1` (stereo not given in full)?
CAL PDZ FP-1: -4.4; ARNT TACC3 PPI: 0.1; Tn6 DDE FP: -1.7; CAL PDZ FP-2: 0.5; GRK2 inh: 91.0*; Tn7 DDE FP: -8.5

How did Cc1cccc(S(=O)(=O)N2C[C@H]3[C@@H](c4ccccc42)[C@H](CO)N3Cc2ccccn2)c1 do in these assays?
ARNT TACC3 PPI: 19.8*

Results for COc1ccc(C2=C(C)C(N3CCN(C(=O)c4ccco4)CC3)=NS2(=O)=O)cc1 ?
CAL PDZ FP-1: 1.0; ARNT TACC3 PPI: -6.0; Tn6 DDE FP: -3.7; CAL PDZ FP-2: -0.6; GRK2 inh: 2.0; Tn7 DDE FP: -1.4

How did CC(C)C(=O)N1CCCC1(C)C(=O)NCc1ccc(Cl)cc1 (stereo not given) do in these assays?
Tn6 DDE FP: 1.7; Tn7 DDE FP: 1.4

How did CCCC(=O)Nc1ccc2c(c1)C(=O)N(C)C[C@H](OC)[C@@H](C)CN(C(=O)c1ccccn1)[C@H](C)CO2 do in these assays?
ARNT TACC3 PPI: 1.1

What do the screens show for `CSCCC1COC(c2cccs2)=N1` (stereo not given)?
CAL PDZ FP-1: 31.0*; ARNT TACC3 PPI: -12.6; Tn6 DDE FP: -2.3; CAL PDZ FP-2: -1.4; GRK2 inh: 0.0; Tn7 DDE FP: 3.8

How did CC(C)(C)c1ccc(C(=O)NC(=S)Nc2ccc(N3CCOCC3)cc2)cc1 do in these assays?
CAL PDZ FP-1: 32.6*; ARNT TACC3 PPI: -11.0; Tn6 DDE FP: 0.3; CAL PDZ FP-2: 0.6; GRK2 inh: 5.0; Tn7 DDE FP: -2.6
